In ChEMBL document CHEMBL4342503, “Diazabicyclooctane Functionalization for Inhibition of β-Lactamases from Enterobacteria” (2020) one finds Ratio and MIC data, which are given here for eleven molecules.

A short description of experiment [1]: Inhibition of TEM1 (unknown origin) expressed in Escherichia coli BL21 DE3 assessed as K2/Ki ratio using nitrocefin as substrate by spectrophotometry. Put shortly: (§1)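 His-tagged enzymes expressed in E. coli BL21(DE3) (IPTG 0.5 mM, 16°C, 18 h), purified by Ni-NTA and size exclusion in 25 mM Tris-HCl pH 7.5, 300 mM NaCl. Carbamoylation k2/Ki from progress curves, reporter nitrocefin 100 μM, 20°C, 100 mM MES pH 6.4; inhibitor up to 100 μM; ≥6 curves, ≥2 independent experiments.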

In experiment [2] the test system is Enterobacter cloacae. The experiment can be described thus: Inhibition of Enterobacter cloacae CTX-M-15 expressed in Escherichia coli BL21 DE3 assessed as K2/Ki ratio using nitrocefin as substrate by spectrophotometry. Put shortly:
as §1

The test system of experiment [3] is Escherichia coli. The experiment can be described thus: Antibacterial activity against Escherichia coli Top10 without harboring AmpC assessed as cefotaxime MIC by CLSI protocol based method (reference value: 0.125 ug/ml). Format: functional.
Experiment [4] concerns Escherichia coli. The experiment can be described thus: Antibacterial activity against Escherichia coli Top10 harboring KPC-2 assessed as aztreonam MIC by CLSI protocol based method (reference value: 2048 ug/ml). The class given is functional.
A short description of experiment [5]: Inhibition of OXA-48 expressed in Escherichia coli BL21 DE3 assessed as K2/Ki ratio using CENTA as substrate by spectrophotometry. The essentials:
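OXA-48 expressed in E. coli BL21(DE3) (IPTG 0.5 mM, 16°C, 18 h), purified by Ni-NTA and size exclusion. Carbamoylation k2/Ki by spectrophotometric progress curves with CENTA 100 μM as reporter, 20°C, 100 mM MES pH 6.4; inhibitor up to 100 μM; ≥6 curves from ≥2 independent experiments.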

For experiment [6], the system named is Escherichia coli. As to the kind of experiment: Antibacterial activity against Escherichia coli Top10 without harboring OXA-48 assessed as ertapenem MIC by CLSI protocol based method (reference value: < 0.03 ug/ml). Format: functional.
The nature of experiment [7]: Inhibition of KPC-2 (unknown origin) expressed in Escherichia coli BL21 DE3 assessed as K2/Ki ratio using nitrocefin as substrate by spectrophotometry. The essentials:
as §1

The subject of experiment [8] is Escherichia coli. As to the kind of experiment: Antibacterial activity against Escherichia coli Top10 without harboring KPC-2 assessed as aztreonam MIC by CLSI protocol based method (reference value: 0.5 ug/ml). The class given is functional.
The test system of experiment [9] is Escherichia coli. As to the kind of experiment: Antibacterial activity against Escherichia coli Top10 harboring AmpC assessed as cefotaxime MIC by CLSI protocol based method (reference value: 256 ug/ml). Format: functional.
The test system of experiment [10] is Escherichia coli. As to the kind of experiment: Antibacterial activity against Escherichia coli Top10 harboring OXA-48 assessed as ertapenem MIC by CLSI protocol based method (reference value: 8 ug/ml). Format: functional.
Experiment [11] relates to Enterobacter cloacae. As to the kind of experiment: Inhibition of Enterobacter cloacae AmpC expressed in Escherichia coli BL21 DE3 assessed as K2/Ki ratio using nitrocefin as substrate by spectrophotometry. Put shortly: as §1
In experiment [12] the test system is Escherichia coli. The experiment can be described thus: Antibacterial activity against Escherichia coli Top10 harboring TEM1 assessed as cefamandole MIC by CLSI protocol based method (reference value: 2048 ug/ml). Format: functional.
Experiment [13] concerns Escherichia coli. As to the kind of experiment: Antibacterial activity against Escherichia coli Top10 harboring CTX-M-15 assessed as amoxicillin MIC by CLSI protocol based method (reference value: 2048 ug/ml). The class given is functional.
In experiment [14] the test system is Escherichia coli. The experiment can be described thus: Antibacterial activity against Escherichia coli Top10 assessed as cefamandole MIC by CLSI protocol based method (reference value: 2 ug/ml). Format: functional. Put shortly: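 Broth microdilution in cation-adjusted Mueller-Hinton broth following CLSI. Strain carries a β-lactamase gene cloned in pTRC-99k (kanamycin marker); preculture in BHI with IPTG (500 μM) and kanamycin (50 μg/ml); IPTG (500 μM) also in plates to induce enzyme. β-Lactam MIC read with or without inhibitor at fixed 15 μM (4 μg/ml for avibactam; clavulanate 4 μg/ml). Median of five biological repeats from two independent experiments.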

Experiment [15] relates to Escherichia coli. The experiment can be described thus: Antibacterial activity against Escherichia coli Top10 without harboring CTX-M-15 assessed as amoxicillin MIC by CLSI protocol based method (reference value: 8 ug/ml). Format: functional.

The structures appear in SMILES notation. Activity calls are given as the source filed them. Where only a bound is given, the exact number is not on record here.

For orientation: MIC means the smallest concentration in the dilution series that meets the test's criterion for growth inhibition. As for `CC(C)(C)OC(=O)NCc1cn(C[C@@H]2CC[C@@H]3CN2C(=O)N3OS(=O)(=O)[O-])nn1.[Na+]`, the Ratio in [1] came to 2800 M⁻¹ s⁻¹; in experiment [2], 130 M⁻¹ s⁻¹; in [5] it was 210 M⁻¹ s⁻¹; in experiment [7] it was 540 M⁻¹ s⁻¹; in experiment [11], 51 M⁻¹ s⁻¹. The MIC was 0.125 µg/mL in experiment [3]; 512 µg/mL in experiment [4]; under 0.03 µg/mL in experiment [6]; 0.25 µg/mL in experiment [8]; 128 µg/mL in [9]; 16 µg/mL in experiment [10]. Also, the MIC was determined as 128 µg/mL in experiment [12], 1020 µg/mL in experiment [13], 2 µg/mL in experiment [14] and 8 µg/mL in experiment [15].
For the molecule `O=C(O)CCc1cn(C[C@@H]2CC[C@@H]3CN2C(=O)N3OS(=O)(=O)[O-])nn1.[Na+]`, the Ratio came out at 720 M⁻¹ s⁻¹ in experiment [1], 110 M⁻¹ s⁻¹ in experiment [2], 70 M⁻¹ s⁻¹ in [7] and 99 M⁻¹ s⁻¹ in experiment [11]. Moreover, the MIC in [3] was 0.25 µg/mL; in [4], 256 µg/mL; in [6] it was under 0.03 µg/mL; in experiment [8] it was 0.25 µg/mL; in [9], 64 µg/mL; in experiment [10], 8 µg/mL. In addition, the values for the MIC in experiment [12], in experiment [14] and in experiment [15] were 32 µg/mL, 2 µg/mL and 2 µg/mL, respectively. Also, the Ratio result in [5] is “inactive”.
`NCc1cn(C[C@@H]2CC[C@@H]3CN2C(=O)N3OS(=O)(=O)O)nn1.O=C(O)C(F)(F)F`: the Ratio in experiment [1] worked out at 3100 M⁻¹ s⁻¹; in experiment [2] it was 88 M⁻¹ s⁻¹; in experiment [7] it was 120 M⁻¹ s⁻¹; in [11] it was 16 M⁻¹ s⁻¹. The MIC is 0.125 µg/mL in experiment [3]; 32 µg/mL in [4]; under 0.03 µg/mL in [6]; 0.25 µg/mL in experiment [8]; 128 µg/mL in [9]; 8 µg/mL in experiment [10]. Also, the minimal inhibitory concentration (MIC) in [12] came out at 4 µg/mL; in experiment [13] it was 128 µg/mL; in experiment [14], 4 µg/mL; in experiment [15] it was 4 µg/mL. Moreover, the Ratio entry in experiment [5] is “inactive”.
As for `NCCC(=O)Nc1ccc(-c2cn(C[C@@H]3CC[C@@H]4CN3C(=O)N4OS(=O)(=O)O)nn2)cc1.O=C(O)C(F)(F)F`, the Ratio came to 940 M⁻¹ s⁻¹ in experiment [1], 150 M⁻¹ s⁻¹ in [2], 180 M⁻¹ s⁻¹ in experiment [7] and 28 M⁻¹ s⁻¹ in experiment [11]. Besides, the MIC in experiment [3] is 0.25 µg/mL; in [4], 64 µg/mL; in experiment [6], under 0.03 µg/mL; in [8], 0.25 µg/mL; in [9] it was 64 µg/mL; in [10] it was 4 µg/mL. The MIC in [12] was 32 µg/mL; in experiment [13], 128 µg/mL; in experiment [14], 2 µg/mL; in experiment [15], 4 µg/mL. The Ratio result in experiment [5] was “inactive”.
For `CN(C)Cc1cn(C[C@@H]2CC[C@@H]3CN2C(=O)N3OS(=O)(=O)[O-])nn1.[Na+]`, the Ratio in experiment [1] worked out at 780 M⁻¹ s⁻¹; in [2], 29 M⁻¹ s⁻¹; in experiment [7] it was 120 M⁻¹ s⁻¹; in [11], 20 M⁻¹ s⁻¹. The MIC in experiment [3] was 0.125 µg/mL; in experiment [4], 64 µg/mL; in [6], under 0.03 µg/mL; in experiment [8] it was 0.5 µg/mL; in experiment [9], 64 µg/mL; in experiment [10] it was 8 µg/mL. Also, the MIC was found to be 32 µg/mL in experiment [12], 256 µg/mL in experiment [13], 2 µg/mL in [14] and 4 µg/mL in experiment [15]. Also, in experiment [5], the Ratio result is “inactive”.
On to `C[Si](C)(C)c1cn(C[C@@H]2CC[C@@H]3CN2C(=O)N3OS(=O)(=O)[O-])nn1.[Na+]`, for which the Ratio in experiment [1] was 370 M⁻¹ s⁻¹; in experiment [2], 400 M⁻¹ s⁻¹; in experiment [7], 97 M⁻¹ s⁻¹; in experiment [11], 24 M⁻¹ s⁻¹. Further, the MIC in experiment [3] is 0.125 µg/mL; in [4] it was 512 µg/mL; in experiment [6], under 0.03 µg/mL; in experiment [8], 0.5 µg/mL; in experiment [9], 64 µg/mL; in experiment [10], 16 µg/mL. The MIC in experiment [12] is 64 µg/mL; in experiment [13], 1020 µg/mL; in experiment [14], 2 µg/mL; in [15], 8 µg/mL. In addition, the Ratio result in [5] is “inactive”.
Turning to `COCc1cn(C[C@@H]2CC[C@@H]3CN2C(=O)N3OS(=O)(=O)[O-])nn1.[Na+]`, the Ratio in [1] stood at 830 M⁻¹ s⁻¹; in experiment [2] it was 120 M⁻¹ s⁻¹; in [7], 18 M⁻¹ s⁻¹; in [11] it was 15 M⁻¹ s⁻¹. Moreover, the MIC was 0.125 µg/mL in experiment [3]; 512 µg/mL in experiment [4]; under 0.03 µg/mL in [6]; 0.5 µg/mL in [8]; 128 µg/mL in experiment [9]; 16 µg/mL in [10]. Moreover, the MIC in experiment [12] is 16 µg/mL; in experiment [13] it was 256 µg/mL; in experiment [14], 2 µg/mL; in experiment [15], 8 µg/mL. Further, the Ratio result in experiment [5] is “inactive”.
As for `CC(C)(C)OC(=O)NCCC(=O)Nc1ccc(-c2cn(C[C@@H]3CC[C@@H]4CN3C(=O)N4OS(=O)(=O)[O-])nn2)cc1.[Na+]`, the Ratio in [1] was 3700 M⁻¹ s⁻¹; in [2], 2400 M⁻¹ s⁻¹; in experiment [5], 150 M⁻¹ s⁻¹; in experiment [7], 1100 M⁻¹ s⁻¹; in experiment [11], 180 M⁻¹ s⁻¹. In addition, the MIC in [3] was 0.125 µg/mL; in experiment [4], 512 µg/mL; in experiment [6] it was under 0.03 µg/mL; in experiment [8] it was 0.5 µg/mL; in experiment [9] it was 128 µg/mL; in experiment [10], 16 µg/mL. Besides, the MIC is 256 µg/mL in experiment [12], 768 µg/mL in experiment [13], 2 µg/mL in [14] and 8 µg/mL in experiment [15].
As for `O=C([O-])[C@H]1/C(=C/CO)O[C@@H]2CC(=O)N21.[Na+]` [CLAVULANIC ACID (SODIUM)], the MIC in experiment [3] is 0.0625 µg/mL; in experiment [4], 512 µg/mL; in experiment [6], under 0.03 µg/mL; in [8], 0.5 µg/mL; in experiment [9] it was 128 µg/mL; in experiment [10] it was 8 µg/mL. In addition, the MIC in experiment [12] was determined as 2 µg/mL; in experiment [13], 2 µg/mL; in experiment [14], 2 µg/mL; in experiment [15], 8 µg/mL.
Turning to `O=C1N2C[C@@H](CC[C@H]2Cn2cc(-c3cccnc3)nn2)N1OS(=O)(=O)[O-].[Na+]`, the Ratio in experiment [1] came to 1400 M⁻¹ s⁻¹; in experiment [2], 1700 M⁻¹ s⁻¹; in experiment [7], 550 M⁻¹ s⁻¹; in experiment [11] it was 85 M⁻¹ s⁻¹. Also, the MIC is 0.125 µg/mL in experiment [3]; 32 µg/mL in [4]; under 0.03 µg/mL in [6]; 0.25 µg/mL in experiment [8]; 128 µg/mL in [9]; 8 µg/mL in experiment [10]. Further, the MIC came to 8 µg/mL in experiment [12], 32 µg/mL in experiment [13], 2 µg/mL in [14] and 2 µg/mL in [15]. For the same molecule, the Ratio entry in experiment [5] was “inactive”.
Consider `CC(C)(C)OC(=O)N1CCC(c2cn(C[C@@H]3CC[C@@H]4CN3C(=O)N4OS(=O)(=O)[O-])nn2)CC1.[Na+]`, for which the Ratio was 1700 M⁻¹ s⁻¹ in experiment [1]; 230 M⁻¹ s⁻¹ in experiment [2]; 210 M⁻¹ s⁻¹ in experiment [5]; 830 M⁻¹ s⁻¹ in experiment [7]; 29 M⁻¹ s⁻¹ in experiment [11]. In addition, the MIC in experiment [3] is 0.125 µg/mL; in experiment [4], 2050 µg/mL; in experiment [6] it was under 0.03 µg/mL; in experiment [8], 0.25 µg/mL; in experiment [9] it was 128 µg/mL; in experiment [10], 16 µg/mL. Further, the MIC in [12] was found to be 256 µg/mL; in [13], 4100 µg/mL; in experiment [14], 2 µg/mL; in experiment [15] it was 8 µg/mL.
